KLF5 inh: inhibitors of KLF5 expression; DLD-1 KLF5 promoter-luciferase reporter, luminescence; AID 1700; hit rate 0.23% among 290,000; inhibition, % at 5 µM;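 active = inhibition above a per-plate limit of that plate's mean compound inhibition plus 3 SD, cut at about 60% in these data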;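 note: higher means less KLF5 promoter-driven luciferase light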
MT stabilizer: microtubule stabilization, imaging screen | HeLa tubulin immunostaining HCS, 24 h; share of cells brighter than vehicle mean+2SD | % tubulin-high responders, % at 10 µM | hit rate 0.83% among 200,000 | AID 2205;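 active = plate Z-score above 3 for both tubulin-high and condensed-nucleus cell shares, with cell loss under 80%, at 10 µM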;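 note: anti alpha tubulin signal scored within the nucleus-defined area of each cell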
Ba/F3 V617F tox: loss of viability in JAK2V617F-driven Ba/F3 cells. inhibition, % at 5.6 µM. Ba/F3 EpoR-JAK2V617F viability, ATP luminescence. hit rate 1.1% among 220,000;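 active = inhibition above the campaign mean plus 3 SD over all tested compounds, cut at about 24% in these data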;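 note: cytokine-independent growth of Ba/F3 cells driven by EpoR plus mutant JAK2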
bCat nuc transl: beta-catenin nuclear translocation modulation | HeLa beta-catenin nuclear translocation, immunofluorescence imaging | nuclear translocation activity, % at 5 µM | hit rate 0.3% among 190,000 | AID 1665;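 active = nuclear translocation activity above 50% at 5 µM, with a well cell count of 50 or more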;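 note: per-cell ratio of nuclear to cytoplasmic median beta-catenin stain intensity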
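Read-out: Nuclear/cytoplasmic beta-catenin signal ratio, % activation | Assay system: Human HeLa cell line | Times: 24 h compound exposure at 37°C, 5% CO2 | Signal: Fluorescence imaging of beta-catenin antibody stain plus DAPI | Dosing: 5 µM primary, 0.02–20 µM confirmation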
BaF3 tox: reduces parental Ba/F3 cell viability, JAK2V617F counter-screen | CellTiter-Glo ATP luminescence | inhibition, % at 5.6 µM | hit rate 1.1% among 220,000;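 active = inhibition above a per-campaign cutoff, the mean inhibition of all tested compounds plus 3 SD, cut at about 27% in these data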
IEC-6 cytotox: IEC-6 cytotoxicity, counter-screen for KLF5 inhibitors; luminescence viability; inhibition, % at 5 µM; hit rate 0.78% among 290,000; in the data active = inhibition above about 22%
Of the large screens only hits and unclear results are named; the others gave an inactive call; ! = repeats disagree. Most compounds without a hit are left out; they make up all but 2.1% or so of the library.

C=C(C=O)CC1CC(O)[C@]2(C)OC3CC4OC5C[C@]6(C)O[C@]7(C)CCC8OC9C[C@]%10(C)OC%11C(C)=CC(=O)OC%11CC%10OC9C[C@@H](C)C8OC7CC6O[C@]5(C)CC5OC5C4OC3CC2O1 (some centres not stated)	Ba/F3 V617F tox 97, BaF3 tox 97
Cc1cccc(C)c1NC(=O)CN(C)CC(=O)Nc1ccc(C#N)c(Cl)c1	none
c1ccc2c(CN3CCN(C4CCCCC4)CC3)c[nH]c2c1	none
CN(C)c1ccc(-[n+]2c(-c3ccccc3)cc(-c3ccccc3)cc2-c2ccccc2)cc1	Ba/F3 V617F tox 101, BaF3 tox 94, IEC-6 cytotox 71
CCCCn1c(O)c(C(CC)=NC(C)c2ccccc2)c(=O)[nH]c1=O (configuration not stated)	MT stabilizer 47 (no result: bCat nuc transl)
O=C(Cn1cnc2ccccc2c1=O)NCC(=O)N1CCC2(CC1)OCCO2	BaF3 tox 37
CN(C)c1ccc(/C=C/C=C/c2sc3ccccc3[n+]2C)cc1	Ba/F3 V617F tox 99, BaF3 tox 79 (no result: MT stabilizer)
COc1cc(OC)c(C=O)c(OC(=O)N(C)C)c1	none
CCCCC/C(=N\O)c1c[nH]c2ccccc12	none
Cc1ccc(-c2nc3ccccc3c(=O)n2-c2ncccc2C)cc1	BaF3 tox 95
CC(=O)c1cn(Cc2ccccc2C#N)c2ccccc12	Ba/F3 V617F tox 46, BaF3 tox 67
O=C(NC1(C(F)(F)F)Oc2ccc(Cl)cc2O1)N1CCC2(CC1)OCCO2 (configuration not stated)	Ba/F3 V617F tox 44
Cc1cc(=O)[nH]c(CCl)n1	none
O=P(NCc1ccccc1)(Oc1ccccc1)Oc1ccccc1	none
O=C(CNC(=O)OCc1ccccc1)Nc1ccc(Br)cc1C(=O)c1ccccc1Cl	none
CN(C(=O)CNC(=O)OCc1ccccc1)c1ccc(Br)cc1C(=O)c1ccccc1Cl	bCat nuc transl 67
CCOc1ccc(-c2cc(C)[n+](CCO)c(-c3ccc(OCC)cc3)c2)cc1	Ba/F3 V617F tox 57, BaF3 tox 72
Cc1c(C(c2ccc(Cl)cc2Cl)c2c(O)c3ccccc3oc2=O)c(=O)n(-c2ccccc2)n1C (configuration not stated)	none
O=c1[nH]c(=O)n(Cc2ccccc2Cl)c(O)c1/C=C1/C=CC=N1	MT stabilizer 29
OCC[n+]1c2ccccc2nc2ccc(N3CCOCC3)cc21	BaF3 tox 31 (no result: MT stabilizer)
Cc1cccn2c(=O)c3cc(C(=O)N4CCC5(CC4)OCCO5)n(C)c3nc12	MT stabilizer 34
CSC1=NP(=S)(SC)N2CCCC2=C1C#N (configuration not stated)	none
Cc1nn(Cc2ccc(Cl)cc2Cl)c(Cl)c1C(=O)O	none
Cc1ccc(N2C(=O)NC(=O)C(CCc3ccccn3)(Cc3cccc(Cl)c3Cl)C2=O)cc1 (configuration not stated)	none
CN1/C(=C\C=C2C(=O)NC(=S)NC2=O)C(C)(C)c2ccccc21	none
O=c1[nH]c(=S)[nH]c(O)c1N=Nc1ccc(S(=O)(=O)N2CCc3ccccc32)cc1	none
O=C(Cn1cnc2ccccc2c1=O)NCCC(=O)N1CCC2(CC1)OCCO2	none
O=c1[nH]c(=O)n(-c2ccc(Cl)cc2)c(O)c1C=NCCN1CCCCC1	none
CCCCn1c(O)c(C(CC)=Nc2ccc(OCC)cc2)c(=O)[nH]c1=O	none
CCc1ccc(NP(=O)(Oc2ccccc2F)Oc2ccccc2F)cc1	none
CCC[N+]12CCC(CC1)C(=C(c1ccccc1)c1ccccc1)C2	BaF3 tox 36
CC1(C)OC(c2ccccc2)=C/C(=C/C=C2C(=O)NC(=S)NC2=O)O1	BaF3 tox 42
CCCCCOc1ccc(C)cc1CN(CCCl)CCCl	none (no result: MT stabilizer)
Cc1ccccc1-n1c(O)c(/C=C2/C(c3ccccc3)=Nc3ccccc32)c(=O)[nH]c1=O	Ba/F3 V617F tox 78, BaF3 tox 69, IEC-6 cytotox 78
Cc1ccc(-n2c(O)c(C=Nc3ccc(S(=O)(=O)N(C)C)cc3)c(=O)[nH]c2=O)cc1	none (no result: bCat nuc transl)
C1=C(c2c[nH]c3ccccc23)CCN(Cc2ccccc2)C1	Ba/F3 V617F tox 97, BaF3 tox 76
CCOc1cccc(=NC2CCCCC2)c2c(C)n(C)c(C)c12	Ba/F3 V617F tox 73, BaF3 tox 65 (no result: MT stabilizer)
Cc1ccc(/C=C2\C(=O)NC(=S)N(c3ccccc3F)C2=O)s1	MT stabilizer 33
CP(C)(=O)CCC(=O)O	BaF3 tox 36
COc1ccc(O)c2c(=O)c3c(OC)cc4c(c3oc12)C1C=COC1O4 (configuration not stated)	IEC-6 cytotox 30 (no result: MT stabilizer)
C[C@H]1O[C@@H](OC2CC[C@]3(C=O)[C@H]4CC[C@]5(C)[C@@H](C6=CC(=O)OC6)CC[C@]5(O)[C@@H]4CC[C@]3(O)C2)CC2OC(C)(C)OC21 (some centres not stated)	KLF5 inh 110 (no result: MT stabilizer, Ba/F3 V617F tox, bCat nuc transl, BaF3 tox)
c1ccc2c(CN3CCCCCCC3)c[nH]c2c1	Ba/F3 V617F tox 49, BaF3 tox 38
CCOc1ccccc1-n1c(O)c(C=Nc2ccc(N(CC)CC)cc2)c(=O)[nH]c1=O	MT stabilizer 22
CN1CC=C(c2c[nH]c3ccccc23)CC1	Ba/F3 V617F tox 29, BaF3 tox 61
COC(=O)CSC1=NP(=S)(SCC(=O)OC)N2CCCC2=C1C#N (configuration not stated)	BaF3 tox 78
CCN(CC)C(=O)c1ccc(NC(=O)Nc2ccccc2F)cc1	Ba/F3 V617F tox 43, BaF3 tox 43, IEC-6 cytotox 28
COc1ccc(C(C)=O)cc1CC(C(=O)c1ccc(F)cc1)N(C)C (configuration not stated)	BaF3 tox 40
Cc1ccc(C2CC3CCC(C2)N3Cc2ccccc2F)cc1 (configuration not stated)	none (no result: MT stabilizer, Ba/F3 V617F tox, bCat nuc transl, BaF3 tox)
CCN1C[C@]2(OC(=O)c3ccccc3NC(C)=O)CCC(OC)C34C5C[C@H]6C(OC)[C@]5(O)[C@](O)(C[C@@H]6OC)C(C[C@@H]32)[C@H]14 (some centres not stated)	none (no result: MT stabilizer, Ba/F3 V617F tox, bCat nuc transl, BaF3 tox)
CCN(CC)Cc1c[nH]c2ccccc12	none
COc1cccc(NP(=O)(Oc2ccc(Cl)cc2)Oc2ccc(Cl)cc2)c1	bCat nuc transl 90
Cc1ccc(Oc2cc(NN3CCCCC3)c([N+](=O)[O-])cc2[N+](=O)[O-])c([N+](=O)[O-])c1	none (no result: MT stabilizer, Ba/F3 V617F tox, bCat nuc transl, BaF3 tox)
O=C1CN=C(c2ccccc2)c2c(sc3c2CCCC3)N1	none (no result: MT stabilizer, Ba/F3 V617F tox, bCat nuc transl, BaF3 tox)
CN(C)C(Cc1ccccc1)C(=O)c1ccc(-c2ccccc2)cc1 (configuration not stated)	none
